High-throughput results from PubChem BioAssay.
Gli-Sufu antag = Gli-Sufu pathway antagonists, primary screen, luciferase luminescence, Sufu-KO-LIGHT cells, uHTS; Sufu-KO-LIGHT fibroblasts, Gli luciferase reporter luminescence; inhibition, % at 5 µM; actives 0.74% (n = 340,000); AID 588413, 2011;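 active means inhibition above about 55%, limit read from the data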;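 further: 0% = DMSO-treated cells and 100% = wells with medium but no cells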
GalR3 antag = GalR3 antagonists in HEK293 cells, primary screen, cell-based, fluorescence readout. AID 651719, 2012. Galanin receptor type 3 (Homo sapiens), O60755. inhibition, % at 3 µM. actives 0.44% (n = 360,000). HEK293 GalR3-CNG cAMP membrane potential fluorescence; galR3 body fused to GalR1 C-terminus;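 active means inhibition above the screen-wide average plus 3 SD, cut at about 13% in these data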;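 further: forskolin and galanin both at EC90 stimulate the cells; cAMP rise reported by CNG channel membrane potential dye signal; 0% = forskolin plus galanin with DMSO and 100% = forskolin alone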
Target sequence (O60755 1-299 limits assumed): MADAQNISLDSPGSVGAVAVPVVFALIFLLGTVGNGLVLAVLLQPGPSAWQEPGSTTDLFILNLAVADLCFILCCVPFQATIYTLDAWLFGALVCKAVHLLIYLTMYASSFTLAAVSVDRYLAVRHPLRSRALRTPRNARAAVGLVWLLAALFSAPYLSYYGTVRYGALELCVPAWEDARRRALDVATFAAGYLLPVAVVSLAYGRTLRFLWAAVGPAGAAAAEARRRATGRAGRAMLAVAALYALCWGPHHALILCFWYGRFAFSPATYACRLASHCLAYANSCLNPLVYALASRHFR
697 NFkB inh = inhibitors of PMA/ionomycin-induced NF-kB reporter, 697 cells, primary screen, B-cell NF-kB inhibitor project, cell-based, luminescence, uHTS; inhibition, % at 4 µM; actives 0.33% (n = 330,000); 697 B-cell NF-kB luciferase reporter, 16 h; in the data active means inhibition above about 35%
NR2E3 ag-1 = inhibitors of NR2E3-RetCOR corepressor binding, primary screen, NR2E3 agonist project, biochemical, TR-FRET, GST-NR2E3, biotin-RetCOR; actives 0.12% (n = 320,000); 1536-well; inhibition of corepressor binding, % at 4.78 µM;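 active means percent inhibition above the cutoff of mean plus 3 SD of all tested compounds, set per screening campaign, cut at about 20% in these data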;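 further: 0% = DMSO wells and 100% = biotin wells as full block of FRET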
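System: GST-tagged NR2E3 plus biotinylated RetCOR corepressor; Buffer or medium: pH 7.5 Tris-based buffer; Probe or stimulus: RetCOR corepressor, biotinylated, 7 nM; Doses: compound at 4.8 µM, single dose; Schedule: 5 h incubation at 4 °C; Technique: time-resolved FRET; Evaluation: percent inhibition of TR-FRET ratio; Replication: one well per compound, singlicate testing.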
Jurkat NFkB inh = inhibitors of induced NF-kB luciferase reporter, primary screen, TCR NF-kB activation inhibitor project, cell-based, luminescence, uHTS. actives 0.53% (n = 330,000). AID 435003, 2010. inhibition, % at 4 µM. Jurkat, PMA/ionomycin-induced NF-kB luciferase reporter; in the data active means inhibition above about 50%
NR2E3 ag-2 = NR2E3 agonists in two-hybrid cells, primary screen, cell-based, luminescence, CHO-S, Gal4-NCOR/VP16-NR2E3. AID 602229, 2012. Photoreceptor-specific nuclear receptor (Homo sapiens), Q9Y5X4. luciferase. inhibition of corepressor binding, % at 3.98 µM. actives 0.35% (n = 360,000);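 active means inhibition above the mean of all tested compounds plus 3 SD, cut at about 70% in these data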;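 further: 0% = DMSO with NR2E3 transfected cells and 100% = cells lacking NR2E3 construct; higher means lower luciferase signal from less NR2E3 corepressor binding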
Jurkat NFkB conf = PMA/ionomycin-induced NF-kB reporter inhibitors, Jurkat retest, confirmation, T-cell NF-kB inhibitor project, cell-based, luminescence, single concentration; shares compounds with Jurkat NFkB inh; Jurkat NF-kB luciferase, 16 h; inhibition, % at 4 µM; actives 27% (n = 2,700); AID 435020, 2010;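 active means inhibition reaching about 45% at 4 µM in either replicate, limit read from the data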;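 further: plate controls were PMA/ionomycin stimulated DMSO wells for no effect and unstimulated DMSO wells for full effect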
Active calls of the source: *. Rows were chosen to be rich in hits. Some 1.8% of all compounds tested hit in one or more screens of this group.

O=c1[nH]c(-c2ccccn2)cc2ccccc12 was read as Gli-Sufu antag -51, GalR3 antag -1, 697 NFkB inh -69, NR2E3 ag-1 -3, Jurkat NFkB inh 62*, NR2E3 ag-2 -78 and Jurkat NFkB conf -16.
Cc1nc2cc(-c3cccc(F)c3)nn2c(C)c1CCC(=O)NC(C)c1ccc2c(c1)OCCO2 (configuration not stated) was read as Gli-Sufu antag 14, GalR3 antag 1, 697 NFkB inh 19, NR2E3 ag-1 5, Jurkat NFkB inh -3 and NR2E3 ag-2 -28.
Screening COC(=O)c1ccc(N2CCC(c3cc(-c4ccc(OC)cc4)n[nH]3)CC2)c([N+](=O)[O-])c1 returned Gli-Sufu antag 5, GalR3 antag -6, 697 NFkB inh -67, NR2E3 ag-1 -3, Jurkat NFkB inh -7 and NR2E3 ag-2 -6.
For O=C1NN=C2CCCCCC12 (configuration not stated) the results were GalR3 antag -6 and NR2E3 ag-2 15.
For Cc1cccc(CNc2ncnc3ccc(-c4ccoc4)cc23)c1 the results were Gli-Sufu antag -7, GalR3 antag 4, 697 NFkB inh -53, NR2E3 ag-1 5, Jurkat NFkB inh 0 and NR2E3 ag-2 -98.
For CC(C)[C@H](NC(=O)N1CCOCC1)C(=O)N1CCC[C@H]1C(=O)NCc1ccccc1 the results were GalR3 antag -7.
For C/C(=C\C(=O)c1ccc(C)cc1)Nc1cccc(O)c1 the results were Gli-Sufu antag -9, GalR3 antag 0, 697 NFkB inh -188, NR2E3 ag-1 1, Jurkat NFkB inh -186, NR2E3 ag-2 -15 and Jurkat NFkB conf -7.
`N#CC1=C2SC=C(c3ccc(Br)cc3)N2CCCC1=O` gave Gli-Sufu antag -66, GalR3 antag -5, 697 NFkB inh -179, NR2E3 ag-1 1, Jurkat NFkB inh -210, NR2E3 ag-2 -134 and Jurkat NFkB conf -88.
COc1cc(/C=C2\SC(=S)N(CCC(=O)Nc3ccc(O)cc3)C2=O)cc(OC)c1OC was read as Gli-Sufu antag -3, GalR3 antag -1, 697 NFkB inh -19, NR2E3 ag-1 -1, Jurkat NFkB inh -1 and NR2E3 ag-2 -27.
`COc1ccc(OC)c(S(=O)(=O)NCC(c2cccs2)N2CCc3ccccc3C2)c1` (configuration not stated) gave Gli-Sufu antag 3, GalR3 antag -5, 697 NFkB inh 5, NR2E3 ag-1 1, Jurkat NFkB inh 0 and NR2E3 ag-2 -26.
`Cc1cccc(N/C=C/C(=O)c2cccs2)c1C` gave Gli-Sufu antag -73, GalR3 antag -9, 697 NFkB inh -180, NR2E3 ag-1 0, Jurkat NFkB inh -167, NR2E3 ag-2 -99 and Jurkat NFkB conf -14.
`COc1cccc(C(=O)Nc2ccc3c(C)cc(=O)oc3c2)c1` gave Gli-Sufu antag -87, GalR3 antag -2, 697 NFkB inh -132, Jurkat NFkB inh -178, NR2E3 ag-2 -172 and Jurkat NFkB conf -111.
`O=C(N/N=C/C(Cl)=C\c1ccccc1)c1cccs1` gave Gli-Sufu antag -73, GalR3 antag -2, 697 NFkB inh -217, NR2E3 ag-1 -2, Jurkat NFkB inh -167, NR2E3 ag-2 -132 and Jurkat NFkB conf -92.
`O=C(c1cc2c(ccc3ccccc32)o1)N1CCCCC1` gave Gli-Sufu antag -95, GalR3 antag -6, 697 NFkB inh -200, NR2E3 ag-1 0, Jurkat NFkB inh -156, NR2E3 ag-2 -155 and Jurkat NFkB conf -120.
For Cc1ccc(C2=Nc3ccccc3N=C(C(Cl)Cl)C2)cc1 the results were Gli-Sufu antag -24, GalR3 antag -5, 697 NFkB inh -149, NR2E3 ag-1 1, Jurkat NFkB inh -162, NR2E3 ag-2 -89 and Jurkat NFkB conf -91.
Cc1cc(C)cc(N(CC(=O)NCc2ccco2)C(=O)CCC(=O)Nc2nccs2)c1 was read as Gli-Sufu antag 12, GalR3 antag -7, 697 NFkB inh -5, NR2E3 ag-1 -1, Jurkat NFkB inh 8 and NR2E3 ag-2 6.
For Cc1ccnc(NC(=O)c2oc3ccccc3c2C)c1 the results were Gli-Sufu antag -80, GalR3 antag -3, 697 NFkB inh -188, NR2E3 ag-1 -1, Jurkat NFkB inh -168, NR2E3 ag-2 -147 and Jurkat NFkB conf -116.
Screening O=C(Nc1ccncc1)C1CCCN(S(=O)(=O)c2cccc3cccnc23)C1 (configuration not stated) returned Gli-Sufu antag -7, GalR3 antag 0, 697 NFkB inh -84, NR2E3 ag-1 3, Jurkat NFkB inh 63*, NR2E3 ag-2 -72 and Jurkat NFkB conf 48.
Screening COC(=O)c1[nH]c2c(c1C)C(=O)CC(c1cccc(OC)c1)C2 (configuration not stated) returned Gli-Sufu antag 35, GalR3 antag -10, 697 NFkB inh -54, NR2E3 ag-1 3, Jurkat NFkB inh 62*, NR2E3 ag-2 9 and Jurkat NFkB conf 56*.
CCOC(=O)CC1(O)CSc2nc(N)cc(=O)n21 (configuration not stated) was read as GalR3 antag -7.
Screening Cc1ccccc1C(=O)NC1CCCCN(C)C1=O (configuration not stated) returned GalR3 antag -5.
Screening Cc1ccccc1CNC(=O)C(=O)NCC1CCCN1S(=O)(=O)c1cccs1 (configuration not stated) returned Gli-Sufu antag -4, GalR3 antag 0, 697 NFkB inh -7, Jurkat NFkB inh 4 and NR2E3 ag-2 -21.
For CCOc1ccc(C(=O)N/N=C/c2cc([N+](=O)[O-])cs2)cc1 the results were Gli-Sufu antag -25, GalR3 antag -3, 697 NFkB inh 1, NR2E3 ag-1 -12, Jurkat NFkB inh 11 and NR2E3 ag-2 25.
`O=C(/C=C/Nc1ccc(F)c(Cl)c1)c1ccccc1` gave Gli-Sufu antag -100, GalR3 antag -11, 697 NFkB inh -165, NR2E3 ag-1 3, Jurkat NFkB inh -177, NR2E3 ag-2 -75 and Jurkat NFkB conf -29.
Screening CCOC(=O)c1[nH]c2c(c1C)C(=O)CC(c1ccc(F)cc1)C2 (configuration not stated) returned Gli-Sufu antag 39, GalR3 antag 1, 697 NFkB inh -21, NR2E3 ag-1 2, Jurkat NFkB inh 64*, NR2E3 ag-2 -26 and Jurkat NFkB conf 58*.
